Experimental data as given in ChEMBL document CHEMBL4706489, “Hydrogen sulfide releasing oridonin derivatives induce apoptosis through extrinsic and intrinsic pathways” (Eur J Med Chem, 2020).
Active and inactive are the calls of the source. No cut-off for these calls is given here.

Key:
[1] = test system: K562; test: Induction of cell cycle arrest in human K562 cells assessed as accumulation at G1 phase at 0.5 uM after 48 hrs by propidium iodide staining based flow cytometric analysis (reference value: 43.24 to 43.37%); assay type: functional
[2] = test system: K562; test: Induction of cell cycle arrest in human K562 cells assessed as accumulation at G2 phase at 0.5 uM after 48 hrs by propidium iodide staining based flow cytometric analysis (reference value: 10.96 to 12.03%); assay type: functional
[3] = test system: K562; test: Induction of cell cycle arrest in human K562 cells assessed as accumulation at S phase at 1 uM after 48 hrs by propidium iodide staining based flow cytometric analysis (reference value: 44.73 to 45.96%); assay type: functional
[4] = test system: K562; test: Induction of cell cycle arrest in human K562 cells assessed as accumulation at G2 phase at 2 uM after 48 hrs by propidium iodide staining based flow cytometric analysis (reference value: 10.96 to 12.03%); assay type: functional
[5] = test system: HepG2; test: Induction of cell cycle arrest in human HepG2 cells assessed as accumulation at S phase at 0.5 uM after 48 hrs by propidium iodide staining based flow cytometric analysis (reference value: 33.22 to 33.58%); assay type: functional
[6] = test system: HepG2; test: Induction of cell cycle arrest in human HepG2 cells assessed as accumulation at G2 phase at 0.5 uM after 48 hrs by propidium iodide staining based flow cytometric analysis (reference value: 16.48 to 16.97%); assay type: functional
Method in brief: (§1)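 HepG2 cells were treated with 0, 0.50, 1.0 or 2.0 test agent for 48 h. Cells were washed in cold PBS and fixed in 70% ethanol at −20 °C overnight. DNA-content distribution was measured by flow cytometry. Mean ± SD, three independent experiments.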

[7] = test system: HepG2; test: Induction of cell cycle arrest in human HepG2 cells assessed as accumulation at G1 phase at 1 uM after 48 hrs by propidium iodide staining based flow cytometric analysis (reference value: 49.46 to 50.3%); assay type: functional; method in brief: as §1
[8] = test system: HepG2; test: Induction of cell cycle arrest in human HepG2 cells assessed as accumulation at G1 phase at 2 uM after 48 hrs by propidium iodide staining based flow cytometric analysis (reference value: 49.46 to 50.3%); assay type: functional; method in brief: as §1
[9] = test system: HepG2; test: Induction of cell cycle arrest in human HepG2 cells assessed as accumulation at S phase at 2 uM after 48 hrs by propidium iodide staining based flow cytometric analysis (reference value: 33.22 to 33.58%); assay type: functional
[10] = test system: HepG2; test: Induction of cell cycle arrest in human HepG2 cells assessed as accumulation at G2 phase at 2 uM after 48 hrs by propidium iodide staining based flow cytometric analysis (reference value: 16.48 to 16.97%); assay type: functional
[11] = test system: K562; test: Induction of apoptosis in human K562 cells assessed as viable cells at 0.5 uM after 48 hrs by annexin V FITC and propidium iodide staining based flow cytometric analysis (reference value: 96.76%); assay type: functional; conditions: read-out: Activity
[12] = test system: K562; test: Induction of apoptosis in human K562 cells assessed as viable cells at 1 uM after 48 hrs by annexin V FITC and propidium iodide staining based flow cytometric analysis (reference value: 96.76%); assay type: functional; conditions: read-out: Activity
[13] = test system: HepG2; test: Induction of apoptosis in human HepG2 cells assessed as late apoptotic cells at 0.5 uM after 48 hrs by annexin V FITC and propidium iodide staining based flow cytometric analysis (reference value: 3.17%); assay type: functional
[14] = test system: HepG2; test: Induction of apoptosis in human HepG2 cells assessed as necrotic cells at 0.5 uM after 48 hrs by annexin V FITC and propidium iodide staining based flow cytometric analysis (reference value: 0.89%); assay type: functional
[15] = test system: HepG2; test: Induction of apoptosis in human HepG2 cells assessed as viable cells at 1 uM after 48 hrs by annexin V FITC and propidium iodide staining based flow cytometric analysis (reference value: 93.5%); assay type: functional; conditions: read-out: Activity
[16] = test system: HepG2; test: Induction of apoptosis in human HepG2 cells assessed as viable cells at 2 uM after 48 hrs by annexin V FITC and propidium iodide staining based flow cytometric analysis (reference value: 93.5%); assay type: functional; conditions: read-out: Activity
[17] = test system: HepG2; test: Induction of apoptosis in human HepG2 cells assessed as early apoptotic cells at 2 uM after 48 hrs by annexin V FITC and propidium iodide staining based flow cytometric analysis (reference value: 2.89%); assay type: functional
[18] = test system: HepG2; test: Induction of apoptosis in human HepG2 cells assessed as late apoptotic cells at 2 uM after 48 hrs by annexin V FITC and propidium iodide staining based flow cytometric analysis (reference value: 3.17%); assay type: functional
[19] = test system: HepG2; test: Induction of apoptosis in human HepG2 cells assessed as necrotic cells at 2 uM after 48 hrs by annexin V FITC and propidium iodide staining based flow cytometric analysis (reference value: 0.89%); assay type: functional
[20] = test system: K562; test: Induction of mitochondrial membrane potential loss in human K562 cells after 48 hrs by JC1 staining based flow cytometric analysis; assay type: functional, cell-based; conditions: dose 0.5-2 µM
Method in brief: (§2)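 K562 and HepG2 cells in 6-well plates were exposed for 48 h at 0, 0.50, 1.0 and 2.0 µM, with DMSO vehicle control. After trypsinization, cells were stained with JC-1 (0.5 mg/mL) at 37 °C in darkness for 30 min, then washed with PBS. Membrane potential was read by flow cytometry. Mean ± SD, three independent experiments.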

[21] = test system: HepG2; test: Induction of mitochondrial membrane potential loss in human HepG2 cells after 48 hrs by JC1 staining based flow cytometric analysis; assay type: functional, cell-based; conditions: dose 0.5-2 µM; method in brief: as §2
[22] = test system: K562; test: Induction of apoptosis in human K562 cells assessed as decrease in C-IAP2 protein expression at 1 uM after 24 hrs by chemiluminescence based apoptosis array method; assay type: functional, cell-based
Method in brief: (§3)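 K562 cells were treated with 1 test agent for 24 h. Diluted total-cell lysates were applied to a human apoptosis antibody array covering 35 apoptosis-related proteins for 24 h. Unbound protein was washed off, and arrays were probed with a biotinylated detection antibody for 1 h. Relative expression was read from chemiluminescent signal by digital imaging.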

[23] = test system: K562; test: Induction of apoptosis in human K562 cells assessed as increase in DR4 protein expression at 1 uM after 24 hrs by chemiluminescence based apoptosis array method; assay type: functional, cell-based; method in brief: as §3
[24] = test system: K562; test: Induction of apoptosis in human K562 cells assessed as increase in DR5 protein expression at 1 uM after 24 hrs by chemiluminescence based apoptosis array method; assay type: functional, cell-based; method in brief: as §3
[25] = Cytotoxicity against human PBMC cells assessed as cell viability after 72 hrs by MTT assay
[26] = test system: B16; test: Antiproliferative activity against mouse B16 cells assessed as reduction in cell viability after 72 hrs by MTT assay; conditions: B16, 72 h
[27] = test system: MCF7; test: Antiproliferative activity against human MCF7 cells assessed as reduction in cell viability after 72 hrs by MTT assay; conditions: MCF7, 72 h
[28] = test system: K562; test: Antiproliferative activity against human K562 cells assessed as reduction in cell viability after 72 hrs by MTT assay; conditions: K562, 72 h
[29] = test system: HCT-116; test: Antiproliferative activity against human HCT-116 cells assessed as reduction in cell viability after 72 hrs by MTT assay; conditions: HCT-116, 72 h
[30] = test system: K562; test: Induction of apoptosis in human K562 cells after 48 hrs by annexin V FITC and propidium iodide staining based flow cytometric analysis; conditions: dose 0.5-2 µM

C=C1C(=O)[C@]23[C@H](OC(=O)CCC(=O)OCCCCCCOc4ccc(-c5cc(=S)ss5)cc4)[C@H]1CC[C@H]2[C@@]12CO[C@@]3(O)[C@@H](O)[C@@H]1C(C)(C)CC[C@@H]2OC(C)=O
Activity [1]: 38.61% | Activity [2]: 11.07% | Activity [3]: 55.54% | Activity [4]: 7.39% | Activity [5]: 31.41% | Activity [6]: 13.24% | Activity [7]: 61.39% | Activity [8]: 65.1% | Activity [9]: 28.3% | Activity [10]: 6.6% | viability at 0.5 µM [11]: 87% | viability at 1 µM [12]: 79.1% | Activity [13]: 10.09% | Activity [14]: 2.7% | viability at 1 µM [15]: 60.5% | viability at 2 µM [16]: 31.5% | Activity [17]: 26.44% | Activity [18]: 37.6% | Activity [19]: 4.42% | Activity [20]: Dose-dependent effect | Activity [21]: Dose-dependent effect | Activity [22]: Active | Activity [23]: Active | Activity [24]: Active | IC50 [25]: > 50 µM | IC50 [26]: 12.9 µM | IC50 [27]: 16.1 µM | IC50 [28]: 0.95 µM | IC50 [29]: 5.81 µM | Activity [30]: Dose-dependent effect
